Assays:
SW-620 [1] = assay: Cell cycle arrest in human SW620 cells assessed as accumulation at S-phase at 75 uM after 48 hrs by propidium iodide staining based flow cytometry (reference value: 43.72%); type: functional
SW-620 [2] = assay: Upregulation of p21 expression in human SW620 cells after 48 hrs by Western blot analysis; type: functional, cell-based
SW-620 [3] = assay: Induction of apoptosis in human SW620 cells assessed as live cells at 25 uM after 48 hrs by Annexin-V-FITC/propidium iodide staining based flow cytometry (reference value: 97.5%); type: functional
SW-620 [4] = assay: Induction of apoptosis in human SW620 cells assessed as live cells at 75 uM after 48 hrs by Annexin-V-FITC/propidium iodide staining based flow cytometry (reference value: 97.5%); type: functional
SW-620 [5] = assay: Induction of apoptosis in human SW620 cells assessed as early apoptotic cells at 75 uM after 48 hrs by Annexin-V-FITC/propidium iodide staining based flow cytometry (reference value: 0.4%); type: functional
HT-29 [6] = assay: Induction of apoptosis in human HT-29 cells assessed as increase in PARP activation after 48 hrs by Western blot analysis; type: functional, cell-based
Method in brief: (§1)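 HT29 or SW620 cells were treated at 0, 25, 50 and 75 μM for 48 h and lysed in RIPA with protease and phosphatase inhibitors. Protein was quantified by BCA. 50 μg lysate was run on 8–15% SDS-PAGE and transferred to PVDF. Blocking was 5% BSA/TBST for 2 h; primary antibodies were applied overnight at 4 °C, then HRP secondary 1 h at room temperature.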

HT-29 [7] = assay: Effect on total mTOR expression in human HT-29 cells up to 75 uM after 48 hrs by Western blot analysis; type: ADME, cell-based; settings: ht-29, 48 h; method in brief: as §1
SW-620 [8] = assay: Effect on total 4EBP1 expression in human SW620 cells up to 75 uM after 48 hrs by Western blot analysis; type: ADME, cell-based; settings: sw-620, 48 h; method in brief: as §1
SW-620 [9] = assay: Effect on total mTOR expression in human SW620 cells up to 75 uM after 48 hrs by Western blot analysis; type: ADME, cell-based; settings: sw-620, 48 h; method in brief: as §1
[10] = target: ALK tyrosine kinase receptor (Homo sapiens, UniProt Q9UM73); assay: Inhibition of human ALK (I1088 to E1409 residues) expressed in mammalian expression system assessed as residual activity at 5 uM by KINOMEscan assay relative to control
[11] = target: Casein kinase I isoform delta (Homo sapiens, UniProt P48730); assay: Inhibition of full length human CSNK1D (M1 to K409 residues) expressed in bacterial expression system assessed as residual activity at 5 uM by KINOMEscan assay relative to control
Sequence of Casein kinase I isoform delta (P48730 whole entry, looked up, the tested form may be a part, canonical isoform): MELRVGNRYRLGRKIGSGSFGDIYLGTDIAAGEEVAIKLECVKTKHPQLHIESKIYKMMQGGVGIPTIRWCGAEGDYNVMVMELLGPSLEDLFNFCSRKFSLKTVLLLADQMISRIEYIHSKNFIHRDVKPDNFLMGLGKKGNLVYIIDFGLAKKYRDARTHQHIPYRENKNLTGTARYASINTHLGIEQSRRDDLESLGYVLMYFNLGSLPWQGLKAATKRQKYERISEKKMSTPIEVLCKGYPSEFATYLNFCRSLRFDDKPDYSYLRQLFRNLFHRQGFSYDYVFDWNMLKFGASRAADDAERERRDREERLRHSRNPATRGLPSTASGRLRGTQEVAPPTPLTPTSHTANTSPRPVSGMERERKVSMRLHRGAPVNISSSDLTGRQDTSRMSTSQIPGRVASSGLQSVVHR

[12] = target: Glycogen synthase kinase-3 beta (Homo sapiens, UniProt P49841); assay: Inhibition of full length human GSK3B (M1 to T433 residues) expressed in mammalian expression system assessed as residual activity at 5 uM by KINOMEscan assay relative to control
[13] = target: Serine/threonine-protein kinase PAK 1 (Homo sapiens, UniProt Q13153); assay: Inhibition of human PAK1 (S149 to H545 residues) expressed in bacterial expression system assessed as residual activity at 5 uM by KINOMEscan assay relative to control
Sequence of Serine/threonine-protein kinase PAK 1 (Q13153 whole entry, the tested form may be a part): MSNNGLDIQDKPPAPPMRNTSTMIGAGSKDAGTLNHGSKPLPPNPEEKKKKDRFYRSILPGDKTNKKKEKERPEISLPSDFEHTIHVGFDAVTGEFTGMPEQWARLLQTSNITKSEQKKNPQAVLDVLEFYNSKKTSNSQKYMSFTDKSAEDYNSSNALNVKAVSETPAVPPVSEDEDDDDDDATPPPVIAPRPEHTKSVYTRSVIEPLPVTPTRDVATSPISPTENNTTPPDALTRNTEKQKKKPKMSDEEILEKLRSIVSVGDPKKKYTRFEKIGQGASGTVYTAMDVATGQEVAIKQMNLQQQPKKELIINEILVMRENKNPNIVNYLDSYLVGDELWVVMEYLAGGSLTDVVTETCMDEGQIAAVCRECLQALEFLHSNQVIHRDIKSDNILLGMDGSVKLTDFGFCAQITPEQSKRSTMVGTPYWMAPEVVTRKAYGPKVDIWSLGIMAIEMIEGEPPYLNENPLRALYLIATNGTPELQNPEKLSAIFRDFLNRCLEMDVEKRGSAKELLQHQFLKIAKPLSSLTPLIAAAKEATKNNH

[14] = target: Serine/threonine-protein kinase PLK3 (Homo sapiens, UniProt Q9H4B4); assay: Inhibition of partial length human PLK3 (A42 to L334 residues) expressed in mammalian expression system assessed as residual activity at 5 uM by KINOMEscan assay relative to control
Sequence of Serine/threonine-protein kinase PLK3 (Q9H4B4 whole entry, looked up, the tested form may be a part): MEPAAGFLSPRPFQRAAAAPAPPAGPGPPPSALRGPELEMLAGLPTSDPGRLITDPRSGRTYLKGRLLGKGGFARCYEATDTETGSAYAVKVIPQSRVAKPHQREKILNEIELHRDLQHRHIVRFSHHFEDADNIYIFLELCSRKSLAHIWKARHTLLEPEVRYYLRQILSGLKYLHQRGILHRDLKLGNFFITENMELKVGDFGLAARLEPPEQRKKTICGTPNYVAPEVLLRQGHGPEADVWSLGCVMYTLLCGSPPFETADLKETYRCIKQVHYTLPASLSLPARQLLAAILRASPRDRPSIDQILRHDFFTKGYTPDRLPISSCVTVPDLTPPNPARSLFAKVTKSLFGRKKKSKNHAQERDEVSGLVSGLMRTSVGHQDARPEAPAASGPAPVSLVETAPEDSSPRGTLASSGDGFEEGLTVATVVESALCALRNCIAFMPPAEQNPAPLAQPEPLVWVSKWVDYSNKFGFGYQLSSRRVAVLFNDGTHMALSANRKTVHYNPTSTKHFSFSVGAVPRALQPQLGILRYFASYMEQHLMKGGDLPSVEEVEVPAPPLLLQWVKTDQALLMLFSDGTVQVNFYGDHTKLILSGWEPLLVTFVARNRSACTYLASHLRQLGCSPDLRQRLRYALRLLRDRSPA

[15] = target: Proto-oncogene tyrosine-protein kinase Src (Homo sapiens, UniProt P12931); assay: Inhibition of human SRC (L240 to L536 residues) expressed in bacterial expression system assessed as residual activity at 5 uM by KINOMEscan assay relative to control
[16] = target: Vascular endothelial growth factor receptor 2 (Homo sapiens, UniProt P35968); assay: Inhibition of human VEGFR2 (R787 to P1253 residues) expressed in mammalian expression system assessed as residual activity at 5 uM by KINOMEscan assay relative to control
[17] = target: RAC-alpha serine/threonine-protein kinase (Homo sapiens, UniProt P31749); assay: Binding affinity to human AKT1 expressed in bacterial expression system by KINOMEscan assay
[18] = target: Epidermal growth factor receptor (Homo sapiens, UniProt P00533, L858R); assay: Binding affinity to partial length human EGFR (R669 to V1011 residues) L858R mutant expressed in bacterial expression system by KINOMEscan assay
[19] = target: Fibroblast growth factor receptor 3 (Homo sapiens, UniProt P22607); assay: Binding affinity to partial length human FGFR3 (R442 to S771 residues) expressed in bacterial expression system by KINOMEscan assay
Sequence of Fibroblast growth factor receptor 3 (P22607 whole entry, the tested form may be a part): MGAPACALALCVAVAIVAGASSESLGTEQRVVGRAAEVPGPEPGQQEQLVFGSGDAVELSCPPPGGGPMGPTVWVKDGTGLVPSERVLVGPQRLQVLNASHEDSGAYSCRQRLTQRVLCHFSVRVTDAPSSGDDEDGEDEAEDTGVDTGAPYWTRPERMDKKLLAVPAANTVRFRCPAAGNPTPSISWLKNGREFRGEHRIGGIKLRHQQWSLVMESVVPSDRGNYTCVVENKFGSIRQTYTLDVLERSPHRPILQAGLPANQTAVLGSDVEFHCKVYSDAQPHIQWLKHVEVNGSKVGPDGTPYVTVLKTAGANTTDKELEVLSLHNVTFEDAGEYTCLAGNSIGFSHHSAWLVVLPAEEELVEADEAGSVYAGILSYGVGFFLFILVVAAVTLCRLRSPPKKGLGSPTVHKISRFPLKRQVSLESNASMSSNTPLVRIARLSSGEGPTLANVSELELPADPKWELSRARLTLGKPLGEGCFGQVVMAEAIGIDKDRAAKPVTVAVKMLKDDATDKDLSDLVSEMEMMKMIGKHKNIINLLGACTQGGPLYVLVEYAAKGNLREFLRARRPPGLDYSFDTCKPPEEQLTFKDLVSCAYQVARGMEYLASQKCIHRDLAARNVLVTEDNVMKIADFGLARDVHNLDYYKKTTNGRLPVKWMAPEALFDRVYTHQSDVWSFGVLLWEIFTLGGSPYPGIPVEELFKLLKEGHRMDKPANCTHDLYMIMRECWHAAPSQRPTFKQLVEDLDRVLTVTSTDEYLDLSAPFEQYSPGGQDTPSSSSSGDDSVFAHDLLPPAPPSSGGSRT

[20] = target: 3-phosphoinositide-dependent protein kinase 1 (Homo sapiens, UniProt O15530); assay: Binding affinity to full length human PDPK1 (M1 to Q556 residues) expressed in bacterial expression system by KINOMEscan assay
Angiopoietin-1 receptor = Angiopoietin-1 receptor (Homo sapiens, UniProt Q02763); assay: Binding affinity to human TIE2 (N804 to T1112 residues) expressed in bacterial expression system by KINOMEscan assay
Sequence of Angiopoietin-1 receptor (Q02763 whole entry, the tested form may be a part): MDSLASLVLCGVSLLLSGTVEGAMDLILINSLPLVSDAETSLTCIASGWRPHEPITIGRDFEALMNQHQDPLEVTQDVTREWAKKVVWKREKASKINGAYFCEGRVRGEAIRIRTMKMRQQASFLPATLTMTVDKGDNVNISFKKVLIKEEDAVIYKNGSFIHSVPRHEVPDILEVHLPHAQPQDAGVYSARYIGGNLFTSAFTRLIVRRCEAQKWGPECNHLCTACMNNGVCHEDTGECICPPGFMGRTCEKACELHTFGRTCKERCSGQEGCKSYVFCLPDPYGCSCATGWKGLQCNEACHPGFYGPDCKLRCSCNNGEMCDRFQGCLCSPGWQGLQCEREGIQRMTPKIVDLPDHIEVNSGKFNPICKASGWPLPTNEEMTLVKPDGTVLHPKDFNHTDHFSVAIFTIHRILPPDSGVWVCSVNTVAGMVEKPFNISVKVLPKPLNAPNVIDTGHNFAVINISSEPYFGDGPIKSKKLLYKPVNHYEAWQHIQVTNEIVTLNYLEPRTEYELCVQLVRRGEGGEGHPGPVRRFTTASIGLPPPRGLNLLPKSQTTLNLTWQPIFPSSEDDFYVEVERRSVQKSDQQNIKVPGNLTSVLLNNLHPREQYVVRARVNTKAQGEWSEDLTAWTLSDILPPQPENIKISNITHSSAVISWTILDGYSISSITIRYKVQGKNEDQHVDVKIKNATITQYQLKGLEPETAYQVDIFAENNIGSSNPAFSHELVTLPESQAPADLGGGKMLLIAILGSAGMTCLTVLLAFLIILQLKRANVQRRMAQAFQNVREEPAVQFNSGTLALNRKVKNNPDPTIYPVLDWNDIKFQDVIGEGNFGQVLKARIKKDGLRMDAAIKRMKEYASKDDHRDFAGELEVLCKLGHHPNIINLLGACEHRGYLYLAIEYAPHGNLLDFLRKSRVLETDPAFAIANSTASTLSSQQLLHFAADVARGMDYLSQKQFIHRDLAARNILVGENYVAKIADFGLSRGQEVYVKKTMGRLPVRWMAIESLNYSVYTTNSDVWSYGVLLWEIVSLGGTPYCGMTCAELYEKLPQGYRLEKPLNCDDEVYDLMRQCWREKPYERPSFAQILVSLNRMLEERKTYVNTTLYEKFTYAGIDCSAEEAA

[21] = target: Non-receptor tyrosine-protein kinase TYK2 (Homo sapiens, UniProt P29597); assay: Binding affinity to human TYK2 JH1 catalytic domain (V877 to C1187 residues) expressed in mammalian expression system by KINOMEscan assay
Sequence of Non-receptor tyrosine-protein kinase TYK2 (P29597 whole entry, the tested form may be a part): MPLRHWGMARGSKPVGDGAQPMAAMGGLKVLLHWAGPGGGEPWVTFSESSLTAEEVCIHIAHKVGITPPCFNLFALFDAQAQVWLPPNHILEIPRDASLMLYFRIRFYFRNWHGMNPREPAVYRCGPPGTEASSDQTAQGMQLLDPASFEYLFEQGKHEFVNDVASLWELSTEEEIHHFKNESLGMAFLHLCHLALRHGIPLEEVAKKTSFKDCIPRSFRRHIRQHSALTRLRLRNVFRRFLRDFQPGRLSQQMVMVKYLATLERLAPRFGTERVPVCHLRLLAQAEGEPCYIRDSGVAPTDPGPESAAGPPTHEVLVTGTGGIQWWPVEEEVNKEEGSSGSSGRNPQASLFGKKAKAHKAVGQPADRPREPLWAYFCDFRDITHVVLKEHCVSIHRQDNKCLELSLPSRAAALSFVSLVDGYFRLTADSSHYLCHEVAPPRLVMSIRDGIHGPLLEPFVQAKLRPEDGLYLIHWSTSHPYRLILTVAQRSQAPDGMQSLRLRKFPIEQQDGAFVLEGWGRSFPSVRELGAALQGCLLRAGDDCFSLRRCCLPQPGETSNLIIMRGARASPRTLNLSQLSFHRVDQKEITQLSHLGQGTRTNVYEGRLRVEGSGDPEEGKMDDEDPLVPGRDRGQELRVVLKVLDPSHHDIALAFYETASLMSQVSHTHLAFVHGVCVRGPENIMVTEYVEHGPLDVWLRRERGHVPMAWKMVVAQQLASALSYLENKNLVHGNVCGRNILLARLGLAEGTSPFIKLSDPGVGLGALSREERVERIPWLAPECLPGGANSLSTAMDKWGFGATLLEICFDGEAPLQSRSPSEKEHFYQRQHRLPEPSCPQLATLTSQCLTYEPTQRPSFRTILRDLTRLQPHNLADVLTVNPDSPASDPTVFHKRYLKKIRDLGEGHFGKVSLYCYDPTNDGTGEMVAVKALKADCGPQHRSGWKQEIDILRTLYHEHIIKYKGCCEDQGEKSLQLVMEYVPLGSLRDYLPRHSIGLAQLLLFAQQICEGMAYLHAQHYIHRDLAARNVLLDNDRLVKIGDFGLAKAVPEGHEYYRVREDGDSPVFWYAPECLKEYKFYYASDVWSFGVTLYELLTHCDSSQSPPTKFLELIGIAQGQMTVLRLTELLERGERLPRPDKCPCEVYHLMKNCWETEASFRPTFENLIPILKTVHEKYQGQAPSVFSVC

Question: With CC(C)CN(C(=O)c1cccnc1)c1c2ccccc2c(=O)n2c1[nH]c1ccccc12 as the compound, how does the Activity (SW-620 [1]) read?
Answer: 38.82%

Question: And the Activity (SW-620 [2])?
Answer: Dose-dependent effect

Question: And the Activity (SW-620 [3])?
Answer: 92.1%

Question: And the Activity (SW-620 [4])?
Answer: 76.7%

Question: What about the Activity (SW-620 [5]) of the same compound?
Answer: 0.2%

Question: And the Activity (HT-29 [6])?
Answer: Dose-dependent effect

Question: What about the Activity (HT-29 [7]) of the same compound?
Answer: Non-Toxic

Question: And the Activity (SW-620 [8])?
Answer: Non-Toxic

Question: What about the Activity (SW-620 [9]) of the same compound?
Answer: Non-Toxic

Question: What about the Activity [10] of the same compound?
Answer: 65%

Question: What about the Activity [11] of the same compound?
Answer: 90%

Question: What about the Activity [12] of the same compound?
Answer: 100%

Question: What about the Activity [13] of the same compound?
Answer: 100%

Question: And the Activity [14]?
Answer: 87%

Question: What about the Activity [15] of the same compound?
Answer: 100%

Question: What about the Activity [16] of the same compound?
Answer: 98%

Question: What about the Kd [17] of the same compound?
Answer: ≥ 5 µM

Question: And the Kd [18]?
Answer: ≥ 5 µM

Question: What about the Kd [19] of the same compound?
Answer: ≥ 5 µM

Question: And the Kd [20]?
Answer: ≥ 5 µM

Question: What about the Kd (Angiopoietin-1 receptor) of the same compound?
Answer: ≥ 5 µM

Question: And the Kd [21]?
Answer: ≥ 5 µM
